Reference: ChEMBL document CHEMBL3046772, “Synthesis and antifeedant activity of new oxadiazolyl 3(2H)-pyridazinones” (2003)

Tests used:
Assay type in all cases: functional
Ostrinia furnacalis [1] = assay: Antifeedant activity against fifth-instar larval stage of Ostrinia furnacalis (Asian corn borer) assessed as feeding deterrence index at 500 mg/kg after 24 hr by diet-choice assay
In short: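 Newly moulted fifth-instar larvae offered artificial diet with compound added (dissolved in acetone, mixed into diet ingredients before preparation) at 500 mg/kg versus solvent-only control diet. Five replicates of 10 larvae. After 24 h, deterrency index (%) = [(C − T)/(C + T)] × 100, where C and T are amounts of control and treated diet eaten.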

Ostrinia furnacalis [2] = assay: Antifeedant activity against fifth-instar larval stage of Ostrinia furnacalis (Asian corn borer) assessed as larval weight gain at 10 mg/kg after 5 days by diet-choice assay (reference value: 43.3 +/- 20.8 mg)
Ostrinia furnacalis [3] = assay: Antifeedant activity against fifth-instar larval stage of Ostrinia furnacalis (Asian corn borer) assessed as larval weight gain at 20 mg/kg after 5 days by diet-choice assay (reference value: 43.3 +/- 20.8 mg)
Ostrinia furnacalis [4] = assay: Antifeedant activity against fifth-instar larval stage of Ostrinia furnacalis (Asian corn borer) assessed as larval weight gain at 5 mg/kg after 5 days by diet-choice assay (reference value: 43.3 +/- 20.8 mg)

CC(C)(C)n1ncc(OCc2nnc(-c3ccccc3F)o2)c(Cl)c1=O
FDI (Ostrinia furnacalis [1]): 41.34%

CC(C)(C)n1ncc(OCc2nnc(-c3cc(F)c(Cl)cc3Cl)o2)c(Cl)c1=O
FDI (Ostrinia furnacalis [1]): 35.16%

CC(C)(C)n1ncc(OCc2nnc(-c3ccccc3)o2)c(Cl)c1=O
Activity (Ostrinia furnacalis [2]): 16.2 mg
Activity (Ostrinia furnacalis [3]): 6.6 mg
Activity (Ostrinia furnacalis [4]): 42.3 mg
FDI (Ostrinia furnacalis [1]): 57.61%

Cc1ccc(-c2nnc(COc3cnn(C(C)(C)C)c(=O)c3Cl)o2)cc1
FDI (Ostrinia furnacalis [1]): 4.28%

CC(C)(C)n1ncc(OCc2nnc(-c3ccc(F)cc3)o2)c(Cl)c1=O
FDI (Ostrinia furnacalis [1]): 51.08%

CCc1ccc(-c2nnc(COc3cnn(C(C)(C)C)c(=O)c3Cl)o2)cc1
FDI (Ostrinia furnacalis [1]): 40.18%

CC(C)(C)n1ncc(OCc2nnc(-c3ccc(Cl)cc3)o2)c(Cl)c1=O
FDI (Ostrinia furnacalis [1]): 46.73%

COc1ccc(-c2nnc(COc3cnn(C(C)(C)C)c(=O)c3Cl)o2)cc1
FDI (Ostrinia furnacalis [1]): 38.45%

CC(C)(C)n1ncc(OCc2nnc(-c3cccc(F)c3)o2)c(Cl)c1=O
Activity (Ostrinia furnacalis [2]): 22.6 mg
Activity (Ostrinia furnacalis [3]): 8.7 mg
Activity (Ostrinia furnacalis [4]): 38.4 mg
FDI (Ostrinia furnacalis [1]): 51.67%

C/C=C(\C)C(=O)O[C@H]1C[C@@H](OC(C)=O)[C@@]2(C(=O)OC)CO[C@H]3[C@@H](O)[C@@](C)([C@]45O[C@@]4(C)[C@@H]4C[C@H]5O[C@@H]5OC=C[C@@]54O)[C@H]4[C@]1(CO[C@]4(O)C(=O)OC)[C@@H]32 [AZADIRACHTIN A]
Activity (Ostrinia furnacalis [2]): 7.8 mg
Activity (Ostrinia furnacalis [3]): 1.2 mg
Activity (Ostrinia furnacalis [4]): 22 mg
FDI (Ostrinia furnacalis [1]): 59.9%
